Source: ChEMBL document CHEMBL1147233, “Chemistry and structure-activity relationship of HIV-1 integrase inhibitor integracide B and related natural products” (J Nat Prod, 2003)

Key:
[1] = target: T1, Human immunodeficiency virus type 1 integrase (Human immunodeficiency virus 1, UniProt Q7ZJM1); assay: Inhibition of recombinant HIV1 integrase using unprocessed donor DNA by coupled assay
Outline: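 Unprocessed donor DNA and inhibitor incubated with recombinant integrase together for 30 min, then target DNA added; strand-transfer product measured. Final DMSO 10%. IC50 from serial 2-fold dilutions in duplicate or triplicate; values without error limits are the average of these.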

[2] = target: T1, Human immunodeficiency virus type 1 integrase; assay: Inhibition of recombinant HIV1 integrase using preprocessed donor DNA treated after washing excess enzyme by strand transfer assay
Outline: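 Integrase preincubated with preprocessed donor DNA, unbound enzyme washed off, then target DNA and inhibitor added together. Strand transfer product measured. Final DMSO 10%. IC50 from serial 2-fold dilutions run in duplicate or triplicate; values without error limits are the average of these.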

[3] = test system: Human immunodeficiency virus 1; assay: Antiviral activity against HIV1 infected in human H9 cells; type: functional; conditions: Human immunodeficiency virus 1, H9; read-out: CIC95
Outline: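 Multiple-cycle viral spread assay in HIV-1-infected H9 T-lymphoid cells; value is CIC95, the concentration giving >95% protection from viral infection.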

[4] = target: Type II restriction enzyme EcoRI (Escherichia coli, UniProt P00642); assay: Inhibition of Escherichia coli ECOR1
[5] = Inhibition of DNAse

Type II restriction enzyme EcoRI, sequence (P00642 whole entry): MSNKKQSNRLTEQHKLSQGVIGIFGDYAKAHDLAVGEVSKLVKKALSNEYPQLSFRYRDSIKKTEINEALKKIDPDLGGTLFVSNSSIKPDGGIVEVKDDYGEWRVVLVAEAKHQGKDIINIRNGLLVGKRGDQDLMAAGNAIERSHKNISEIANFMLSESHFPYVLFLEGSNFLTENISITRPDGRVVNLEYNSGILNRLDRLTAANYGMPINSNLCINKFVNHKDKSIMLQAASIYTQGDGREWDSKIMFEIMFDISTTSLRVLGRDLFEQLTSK
T1 sequence (Q7ZJM1 whole entry): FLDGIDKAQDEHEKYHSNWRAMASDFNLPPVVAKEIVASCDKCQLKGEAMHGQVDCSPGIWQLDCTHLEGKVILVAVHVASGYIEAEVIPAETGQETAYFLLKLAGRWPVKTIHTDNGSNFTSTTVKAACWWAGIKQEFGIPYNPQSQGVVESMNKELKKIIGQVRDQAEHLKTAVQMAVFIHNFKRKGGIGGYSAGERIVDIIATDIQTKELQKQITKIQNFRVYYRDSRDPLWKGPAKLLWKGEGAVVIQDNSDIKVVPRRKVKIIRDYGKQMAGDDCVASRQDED

| SMILES | IC50 [1] [µM] | IC50 [2] [µM] | IC50 [4] [µM] | IC50 [5] [µM] | IC95 [3] [µM] |
| --- | --- | --- | --- | --- | --- |
| C=C(CC[C@@H](C)[C@H]1CC=C2C3=C([C@@H](O)[C@H](OC(C)=O)[C@@]21C)[C@@]1(C)C[C@@H](OC(=O)CCC(=O)O)[C@H](O)C(C)(C)[C@@H]1CC3)C(C)C | 3 | 12 | > 50 | > 50 | 6 |
| C=C(CC[C@@H](C)[C@H]1CC=C2C3=C([C@@H](O)[C@H](OC(C)=O)[C@@]21C)[C@@]1(C)C[C@@H](OC(=O)CN)[C@H](OC(=O)CN)C(C)(C)[C@@H]1CC3)C(C)C | 1.7 | 11.5 | > 50 | 47 |  |
| C=C(CC[C@@H](C)[C@H]1CC=C2C3=C([C@@H](O)[C@H](OC(C)=O)[C@@]21C)[C@@]1(C)C[C@@H](OC(=O)CNC(=O)OCC2c4ccccc4-c4ccccc42)[C@H](O)C(C)(C)[C@@H]1CC3)C(C)C | > 50 | > 50 | > 50 | > 50 |  |
| C=C(CC[C@@H](C)[C@H]1CC=C2C3=C([C@@H](O)[C@H](OC(C)=O)[C@@]21C)[C@@]1(C)C[C@@H](OC(=O)CNC(=O)OCC2c4ccccc4-c4ccccc42)[C@H](OC(=O)CNC(=O)OCC2c4ccccc4-c4ccccc42)C(C)(C)[C@@H]1CC3)C(C)C | > 50 | > 50 | > 50 | > 50 |  |
| C=C(CC[C@@H](C)[C@H]1CC=C2C3=C([C@@H](O)[C@H](OC(C)=O)[C@@]21C)[C@@]1(C)C[C@@H](OC(=O)c2ccccc2)[C@H](OC(=O)c2ccccc2)C(C)(C)[C@@H]1CC3)C(C)C | > 69 | > 69 | > 50 | > 50 |  |
| C=C(CC[C@@H](C)[C@H]1CC=C2C3=C([C@@H](O)[C@H](OC(C)=O)[C@@]21C)[C@@]1(C)CC[C@H](OS(=O)(=O)O)C(C)(C)[C@@H]1CC3)C(C)C | 3.1 | 4.8 | > 50 | > 50 |  |
| C=C(CC[C@@H](C)[C@H]1CC=C2C3=C([C@@H](O)[C@H](OC(C)=O)[C@@]21C)[C@@]1(C)C[C@H]2OC(C)(C)O[C@@H]2C(C)(C)[C@@H]1CC3)C(C)C | > 50 | > 50 | > 50 | > 50 |  |
| C=C(CC[C@@H](C)[C@H]1CC=C2C3=C(C(=O)[C@H](OC(C)=O)[C@@]21C)[C@@]1(C)C[C@@H](O)[C@H](O)C(C)(C)[C@@H]1CC3)C(C)C | 75 | > 100 | > 50 | > 50 |  |

Continued, in another order:

| IC50 [1] [µM] | IC50 [2] [µM] | IC50 [4] [µM] | IC50 [5] [µM] | SMILES | IC95 [3] [µM] |
| --- | --- | --- | --- | --- | --- |
| > 50 | > 50 | > 50 | > 50 | C=C(CC[C@@H](C)[C@H]1CC=C2C3=C([C@@H](O)[C@H](OC(C)=O)[C@@]21C)[C@@]1(C)C[C@@H](OC(=O)CCC(=O)OC)[C@H](O)C(C)(C)[C@@H]1CC3)C(C)C |  |
| 18 | > 50 | > 50 | > 50 | C=C(CC[C@@H](C)[C@H]1CC=C2C3=C([C@@H](O)[C@H](OC(C)=O)[C@@]21C)[C@@]1(C)C[C@@H](O)[C@H](OC(=O)CN)C(C)(C)[C@@H]1CC3)C(C)C |  |
| > 50 | > 50 | > 50 | > 50 | C=C(CC[C@@H](C)[C@H]1CC=C2C3=C([C@@H](O)[C@H](OC(C)=O)[C@@]21C)[C@@]1(C)C[C@@H](OC(=O)CNC(=O)OC(C)(C)C)[C@H](OC(=O)CNC(=O)OC(C)(C)C)C(C)(C)[C@@H]1CC3)C(C)C |  |
| > 50 | > 50 | > 50 | > 50 | C=C(CC[C@@H](C)[C@H]1CC=C2C3=C([C@@H](O)[C@H](OC(C)=O)[C@@]21C)[C@@]1(C)C[C@@H](O)[C@H](OC(=O)CCC(=O)OC)C(C)(C)[C@@H]1CC3)C(C)C |  |
| > 50 | > 50 | > 50 | > 50 | C=C(CC[C@@H](C)[C@H]1CC=C2C3=C([C@@H](O)[C@H](OC(C)=O)[C@@]21C)[C@@]1(C)C[C@@H](OC(=O)CNC(=O)OC(C)(C)C)[C@H](O)C(C)(C)[C@@H]1CC3)C(C)C |  |
| 50 | > 100 | > 50 | > 50 | C=C(CC[C@@H](C)[C@H]1C[C@H](OC)c2c3c(cc(C)c21)[C@@]1(C)C[C@@H](O)[C@H](O)C(C)(C)[C@@H]1CC3)C(C)C |  |
| 50 | > 100 | > 50 | > 50 | C=C(CC[C@@H](C)[C@H]1C[C@@H](OC)c2c3c(cc(C)c21)[C@@]1(C)C[C@@H](O)[C@H](O)C(C)(C)[C@@H]1CC3)C(C)C |  |
